Experimental data as given in ChEMBL document CHEMBL2169769, “Synthesis and biological characterization of protease-activated prodrugs of doxazolidine” (J Med Chem, 2012).
The source made the active and inactive calls. The rule behind the calls is not given here.

Experiments:
MIA PaCa-2 [1] = experiment: Cytotoxicity against human MIAPaCa2 cells incubated for 3 hrs measured after 3 to 4 hrs in presence of plasmin; assay type: functional, cell-based
MCF7 [2] = experiment: Cytotoxicity against human MCF7 cells incubated for 3 hrs measured after 3 to 4 hrs in presence of plasmin; assay type: functional, cell-based
MCF7 [3] = experiment: Cytotoxicity against human MCF7 cells incubated for 3 hrs measured after 3 to 4 hrs in absence of plasmin; assay type: functional, cell-based
MIA PaCa-2 [4] = experiment: Cytotoxicity against human MIAPaCa2 cells incubated for 3 hrs measured after 3 to 4 hrs in absence of plasmin; assay type: functional, cell-based
[5] = Prodrug conversion assessed as release of human plasmin induced active dozax at 50 uM pH 7.4 in PBS by RP-HPLC; assay type: ADME; settings: buffer, pH 7.4, 50 µM
Procedure, shortened: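 50 µM prodrug with 1.2 µg/mL human plasmin in PBS pH 7.4 at 37 °C. Samples taken over time, ethanol-quenched, analysed by RP-HPLC at 480 nm for prodrug and dox; repeated runs fit to single-exponential association model.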

[6] = Prodrug conversion assessed as release of active dozax in absence of plasmin at 50 uM pH 7.4 in PBS by RP-HPLC; assay type: ADME; settings: buffer, pH 7.4, 50 µM
Procedure, shortened: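 Enzyme-free control: 50 µM prodrug in PBS at 37 °C over 24 h, RP-HPLC monitoring dox at 480 nm.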

[7] = tested on: COc1cccc2c1C(=O)c1c(O)c3c(c(O)c1C2=O)C[C@@](O)(C(=O)CO)C[C@@H]3O[C@H]1C[C@H]2[C@H](OCN2C(=O)OCc2ccc(NC(=O)[C@H](CCCCN)NC(=O)[C@H](Cc3ccccc3)NC(=O)[C@@H](C)NC(=O)CNC(C)=O)cc2)[C@H](C)O1; experiment: Activity of human cathepsin B assessed as enzyme catalytic turnover for compound hydrolysis at 50 uM at pH 6.5 in PBS buffer containing 10 mM N-acetylcysteine by RP-HPLC
Procedure, shortened: (§1)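 Michaelis-Menten kinetics, substrate 10–400 µM at 37 °C. Plasmin: 0.2 U, PBS pH 7.4, 4 min. Cathepsin B: 0.08 U, PBS-NAC pH 6.5, 20 min. Quenched with equal volume ethanol, −20 °C ≥2 h, centrifuged, supernatant RP-HPLC at 480 nm. Rates (µM/min) fit by non-linear least squares; triplicates.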

[8] = tested on: COc1cccc2c1C(=O)c1c(O)c3c(c(O)c1C2=O)C[C@@](O)(C(=O)CO)C[C@@H]3O[C@H]1C[C@H]2[C@H](OCN2C(=O)OCc2ccc(NC(=O)[C@H](CCCCN)NC(=O)[C@H](Cc3ccccc3)NC(=O)[C@@H](C)NC(=O)CNC(C)=O)cc2)[C@H](C)O1; experiment: Activity of human cathepsin B assessed as compound hydrolysis at 50 uM at pH 6.5 in PBS buffer containing 10 mM N-acetylcysteine by RP-HPLC; procedure, shortened: as §1
[9] = substrate: COc1cccc2c1C(=O)c1c(O)c3c(c(O)c1C2=O)C[C@@](O)(C(=O)CO)C[C@@H]3O[C@H]1C[C@H]2[C@H](OCN2C(=O)OCc2ccc(NC(=O)[C@H](CCCCN)NC(=O)[C@H](Cc3ccccc3)NC(=O)[C@@H](C)NC(=O)CNC(C)=O)cc2)[C@H](C)O1; experiment: Activity of human plasmin assessed as enzyme catalytic turnover for compound hydrolysis at 50 uM at pH 7.4 in PBS buffer by RP-HPLC; procedure, shortened: as §1
[10] = substrate: COc1cccc2c1C(=O)c1c(O)c3c(c(O)c1C2=O)C[C@@](O)(C(=O)CO)C[C@@H]3O[C@H]1C[C@H]2[C@H](OCN2C(=O)OCc2ccc(NC(=O)[C@H](CCCCN)NC(=O)[C@H](Cc3ccccc3)NC(=O)[C@@H](C)NC(=O)CNC(C)=O)cc2)[C@H](C)O1; experiment: Activity of human plasmin assessed as compound hydrolysis at 50 uM at pH 7.4 in PBS buffer by RP-HPLC; procedure, shortened: as §1

For `COc1cccc2c1C(=O)c1c(O)c3c(c(O)c1C2=O)C[C@@](O)(C(=O)CO)C[C@@H]3O[C@H]1C[C@H]2[C@H](OCN2C(=O)OCc2ccc(NC(=O)[C@H](CCCCN)NC(=O)[C@H](Cc3ccccc3)NC(=O)[C@@H](C)N)cc2)[C@H](C)O1.O=P(O)(O)O`, the Activity (MIA PaCa-2 [1]) was “Active”, the Activity (MCF7 [2]) was “Active” and the pIC50 (MCF7 [3]) was “Active”. The pIC50 (MIA PaCa-2 [4]) was “Active”, the Drug metabolism [5] was “Active” and the Stability [6] was “Stable”.

With “Cathepsin B (Homo sapiens) (from UniProt P07858)” the kcat [7] was 0.49 s⁻¹, the Km [8] was 108 µM and the Vmax [8] was 1.32 µM/min.

For `COc1cccc2c1C(=O)c1c(O)c3c(c(O)c1C2=O)C[C@@](O)(C(=O)CO)C[C@@H]3O[C@H]1C[C@H](NC(=O)OCc2ccc(NC(=O)[C@H](CCCCN)NC(=O)[C@H](Cc3ccccc3)NC(=O)[C@@H](C)N)cc2)[C@H](O)[C@H](C)O1`, the IC50 (MCF7 [3]) was < 1000 nM and the pIC50 (MIA PaCa-2 [4]) was “inactive”.

B1: Plasminogen (Homo sapiens), P00747 (protein)
chain: MEHKEVVLLLLLFLKSGQGEPLDDYVNTQGASLFSVTKKQLGAGSIEECAAKCEEDEEFTCRAFQYHSKEQQCVIMAENRKSSIIIRMRDVVLFEKKVYLSECKTGNGKNYRGTMSKTKNGITCQKWSSTSPHRPRFSPATHPSEGLEENYCRNPDNDPQGPWCYTTDPEKRYDYCDILECEEECMHCSGENYDGKISKTMSGLECQAWDSQSPHAHGYIPSKFPNKNLKKNYCRNPDRELRPWCFTTDPNKRWELCDIPRCTTPPPSSGPTYQCLKGTGENYRGNVAVTVSGHTCQHWSAQTPHTHNRTPENFPCKNLDENYCRNPDGKRAPWCHTTNSQVRWEYCKIPSCDSSPVSTEQLAPTAPPELTPVVQDCYHGDGQSYRGTSSTTTTGKKCQSWSSMTPHRHQKTPENYPNAGLTMNYCRNPDADKGPWCFTTDPSVRWEYCNLKKCSGTEASVVAPPPVVLLPDVETPSEEDCMFGNGKGYRGKRATTVTGTPCQDWAAQEPHRHSIFTPETNPRAGLEKNYCRNPDGDVGGPWCYTTNPRKLYDYCDVPQCAAPSFDCGKPQVEPKKCPGRVVGGCVAHPHSWPWQVSLRTRFGMHFCGGTLISPEWVLTAAHCLEKSPRPSSYKVILGAHQEVNLEPHVQEIEVSRLFLEPTRKDIALLKLSSPAVITDKVIPACLPSPNYVVADRTECFITGWGETQGTFGAGLLKEAQLPVIENKVCNRYEFLNGRVQSTELCAGHLAGGTDSCQGDSGGPLVCFEKDKYILQGVTSWGLGCARPNKPGVYVRVSRFVTWIEGVMRNN
Molecule B1 has a kcat [9] of 2.45 s⁻¹, a Km [10] of 171 µM and a Vmax [10] of 3.76 µM/min.
